Compound activity (PubChem)
TRPC4 inh: inhibitors of mouse TRPC4 channel, primary screen, Fluo4 calcium, HEK293 TRPC4beta/mu-opioid cells. 0.39% of 300,000 active. Short transient receptor potential channel 4 (Mus musculus), Q9QUQ5. B-score at 10 µM. DAMGO-evoked Fluo4 calcium flux; active compounds read low;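 active = B-score over 3 SD under the library average, no early fluorescence shift, positive overall ratio signal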
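Signal: kinetic Fluo4 fluorescence imaging of calcium influx. Material: stable TRPC4beta/mu-opioid receptor HEK293 cells. Probe or stimulus: DAMGO in two steps, submaximal then maximal.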
TRPC6 act: mouse TRPC6 channel activators, primary screen, cell-based, HEK293, membrane potential dye; Short transient receptor potential channel 6 (Mus musculus), Q61143; HEK293-TRPC6 membrane potential dye fluorescence; active compounds read high; B-score at 10 µM; 0.13% of 310,000 active; AID 2550, 2010;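 active = B-score of the integrated fluorescence ratio above library mean plus 3 SD, and starting fluorescence ratio within library mean plus 5 SD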;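 note: higher score means more depolarization so channel activation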
Target sequence (Q61143 whole entry, looked up): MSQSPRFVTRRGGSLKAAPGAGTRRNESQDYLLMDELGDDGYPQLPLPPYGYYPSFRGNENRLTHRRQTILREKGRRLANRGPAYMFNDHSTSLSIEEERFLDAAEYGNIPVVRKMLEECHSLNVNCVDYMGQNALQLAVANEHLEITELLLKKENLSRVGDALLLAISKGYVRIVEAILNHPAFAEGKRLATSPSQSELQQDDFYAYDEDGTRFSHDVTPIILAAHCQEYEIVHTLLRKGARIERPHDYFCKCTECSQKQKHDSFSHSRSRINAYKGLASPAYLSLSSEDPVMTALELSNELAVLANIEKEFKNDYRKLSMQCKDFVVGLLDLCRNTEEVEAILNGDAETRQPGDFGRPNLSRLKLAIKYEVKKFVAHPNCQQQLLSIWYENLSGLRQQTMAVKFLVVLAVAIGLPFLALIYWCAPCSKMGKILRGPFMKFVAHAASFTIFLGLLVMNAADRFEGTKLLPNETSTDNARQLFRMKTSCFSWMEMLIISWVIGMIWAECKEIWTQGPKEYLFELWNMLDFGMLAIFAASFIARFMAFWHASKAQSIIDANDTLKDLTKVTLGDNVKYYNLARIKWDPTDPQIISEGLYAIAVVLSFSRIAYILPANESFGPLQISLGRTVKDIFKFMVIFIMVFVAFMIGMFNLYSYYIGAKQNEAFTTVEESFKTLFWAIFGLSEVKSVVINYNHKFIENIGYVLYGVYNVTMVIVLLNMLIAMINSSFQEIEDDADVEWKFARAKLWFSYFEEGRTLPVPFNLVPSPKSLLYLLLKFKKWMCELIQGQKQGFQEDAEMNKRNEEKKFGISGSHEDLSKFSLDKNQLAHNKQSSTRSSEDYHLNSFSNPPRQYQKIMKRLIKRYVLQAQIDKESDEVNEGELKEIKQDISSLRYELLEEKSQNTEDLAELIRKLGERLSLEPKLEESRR
TRPC4 agonist: activators of mouse TRPC4 channel, primary screen, Fluo4 calcium, HEK293 TRPC4beta/mu-opioid cells; Short transient receptor potential channel 4 (Mus musculus), Q9QUQ5; Fluo4 calcium fluorescence; active compounds read high; AID 2237, 2010; B-score at 10 µM; 0.49% of 310,000 active;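 active = B-score above 5 SD of library B-scores, and initial fluorescence ratio not above library mean plus 5 SD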;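 note: positive B-score marks a calcium rise read as TRPC4 activation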
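Incubation: 45 min room-temperature Fluo4 loading, 110 s read / System: HEK293 cells stably co-expressing mouse TRPC4beta and mu-opioid receptor / Signal: Fluo4 fluorescence, kinetic / Control set: buffer (low) and maximal DAMGO (high) / Measure: integrated baseline-normalised fluorescence ratio, converted to per-well B score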
TRPC4 potent: positive allosteric modulators of TRPC4, primary screen, cell-based, mouse TRPC4beta, HEK293 mu-opioid, Fluo-4 calcium. 0.42% of 310,000 active. DAMGO EC20, Fluo-4 Ca2+ flux; active compounds read high. B-score at 10 µM. Short transient receptor potential channel 4 (Mus musculus), Q9QUQ5;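 active = B-score of calcium response area above 5 SD of library B-scores, with initial fluorescence ratio within 5 SD of library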;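 note: B-score of integrated fluorescence ratio over time as area under calcium response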
FID counter: compounds displacing fluorescent DNA intercalator, primary screen, artefact control for HCV NS3 helicase inhibitor project, biochemical, FID fluorescence; DNA fluorescent intercalator displacement; inhibition, % at 7.9 µM; 0.17% of 290,000 active; AID 1845, 2009; in the data active = inhibition above about 37%;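 note: 0% = vehicle and 100% = reference compound; higher means more ethidium bromide displaced from hairpin DNA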
TRPC6 inhibitor: mouse TRPC6 channel inhibitors, primary screen, cell-based, HEK293, membrane potential dye. Short transient receptor potential channel 6 (Mus musculus), Q61143. ACh-evoked depolarization; active compounds read low. B-score at 10 µM. 1.1% of 310,000 active. AID 2553, 2010;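 active = B-score under library mean minus 3 SD, initial fluorescence not abnormally high, positive integrated signal ratio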;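 note: B-score derived from integrated fluorescence ratio over the kinetic read; more negative B-score means stronger inhibition of depolarization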
TRPC4 spec 2: mouse TRPC4 off-target activity of TRPC6 inhibitors, second screen; shares compounds with TRPC6 inhibitor; HEK293 TRPC4/MOR, membrane potential dye fluorescence; channel activated by saturating DAMGO dose; inhibition, % at 10 µM; 42% of 920 active;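 active = compounds whose fluorescence signal differed from control wells by over 3 SD, either direction, in both duplicate plates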
TRPC4 spec: mouse TRPC4 modulation by TRPC6 hits, confirmation, selectivity assay for TRPC6 inhibitor project, cell-based, HEK293 TRPC4/mu-opioid, membrane potential dye; shares compounds with TRPC6 inhibitor; membrane potential fluorescence; activity change, negative = inhibition, % at 10 µM; 61% of 920 active; AID 2777, 2010;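 active = rise or fall in signal beyond 3 SD of buffer-only wells in both replicate plates, either sign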;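 note: integrated kinetic ratio of fluorescence range over baseline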
HEK293 MPD ctr 2-1: nonspecific membrane potential effects, parental HEK293, confirmation, counter-screen for TRPC6 inhibitor project, cell-based, second counter screen; shares compounds with TRPC6 inhibitor; signal change vs control, % at 10 µM; 31% of 920 active; parental HEK293 membrane potential dye fluorescence; maximal acetylcholine challenge after compound addition;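 active = membrane potential signal moving either way by over 3 SD of the maximum-effect control, in both duplicate plates, meaning non-specific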
HEK293 MPD ctr-1: membrane potential modulation in parental HEK293, confirmation, counter-screen for TRPC6 inhibitor project, cell-based; shares compounds with TRPC6 inhibitor; parental HEK293 membrane potential dye fluorescence; membrane potential signal change, % at 10 µM; 60% of 920 active;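 active = membrane potential signal shifting up or down by more than 3 SD of buffer-only wells, on both duplicate plates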
HEK293 MPD ctr-2: parental HEK293 membrane potential modulation, confirmation, counter-screen for TRPC6 modulator project, cell-based | shares compounds with TRPC6 inhibitor | membrane potential dye fluorescence | membrane potential signal change, % at 10 µM | 51% of 2,400 active;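 active = membrane potential signal moves up or down beyond 5 SD from buffer-only wells, on both duplicate plates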
HEK293 MPD ctr 2-2: parental HEK293 nonspecific activity of TRPC6 modulators, second screen | membrane potential dye fluorescence; after compound, maximal acetylcholine stimulation | shares compounds with TRPC6 inhibitor | AID 488926 | inhibition, % at 10 µM | 14% of 2,400 active;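 active = membrane potential signal drops by more than 5 SD from the mean control signal, in both duplicate plates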;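 note: plate controls were acetylcholine ECmax control wells for no effect and buffer only wells for full effect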
TRPC4/MOR mod: TRPC4 modulation by TRPC6 hit compounds, confirmation, selectivity assay for TRPC6 modulator project, cell-based, HEK293 TRPC4/mu-opioid, membrane potential dye, mouse | AID 488927, 2010 | 69% of 2,400 active | membrane potential fluorescence | percent change from control (negative = decrease, positive = increase), % at 10 µM | shares compounds with TRPC6 inhibitor;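 active = membrane potential signal moved up or down beyond 5 SD of buffer control wells, in both duplicate plates, actives on both sides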;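 note: plate controls were assay buffer wells for no effect and DAMGO maximal-effect wells for full effect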
TRPC4 ctr inh 2: second selectivity test of TRPC6 modulators against mouse TRPC4. shares compounds with TRPC6 inhibitor. HEK293 TRPC4/mu-opioid, membrane potential dye fluorescence; stimulated with maximal-effect DAMGO. inhibition, % at 10 µM. 55% of 2,400 active;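 active = drop in membrane potential signal beyond 5 SD of the control wells in both duplicate plates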;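 note: TRPC4 counter screen for TRPC6 hits run under conditions tuned for TRPC6 not TRPC4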
TRPC6 block conf: mouse TRPC6 channel inhibitors, confirmation, HEK293 cells, membrane potential dye, duplicate | 43% of 3,300 active | inhibition, % at 10 µM | ACh-evoked depolarization | shares compounds with TRPC6 inhibitor;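 active = fluorescence ratio falls more than 5 SD below the full-stimulation control mean, in both duplicate runs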;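 note: integrated fluorescence ratio of peak minus minimum over baseline after agonist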
TRPC6 act conf: mouse TRPC6 channel activators, confirmation, HEK293 cells, membrane potential dye, duplicate | shares compounds with TRPC6 inhibitor | HEK293-TRPC6 membrane potential dye fluorescence, FDSS | activation, % at 10 µM | 11% of 2,800 active | AID 488961, 2010;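 active = ratio signal rise beyond 5 SD above unstimulated control wells' mean, seen in both duplicate runs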;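 note: plate controls were buffer EC0 wells for no effect and acetylcholine ECmax response for full effect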
The depositor's hits bear a star; i = inactive; / = no result given. The list is not random: actives were taken first. Their share in the collection is about 2.3%.

SMILES | TRPC4 inh | TRPC6 act | TRPC4 agonist | TRPC4 potent | FID counter | TRPC6 inhibitor | HEK293 MPD ctr-2 | HEK293 MPD ctr 2-2 | TRPC4/MOR mod | TRPC4 ctr inh 2 | TRPC6 block conf | TRPC6 act conf | others
N#Cc1c(N2CCNCC2)nc(-c2ccco2)c2c1CCCC2 | i | i | i | i | -1 | -7.8* | / | / | / | / | 58%* | i | TRPC4 spec 2=28%*;TRPC4 spec=-14%*;HEK293 MPD ctr 2-1=i;HEK293 MPD ctr-1=-228%*
O=C1N(c2nncs2)CCN1[N+](=O)[O-] | i | i | i | i | 0 | i | / | / | / | / | / | /
CN(C)c1ccc(CN2CC=C(c3ccc(F)cc3)CC2)cc1 | i | i | i | i | 25 | -7.9* | / | / | / | / | i | i | TRPC4 spec 2=75%*;TRPC4 spec=i;HEK293 MPD ctr 2-1=i;HEK293 MPD ctr-1=i
CCCC/C(=N/O)c1c(C)[nH]c2ccccc12 | i | i | i | i | -4 | -9.5* | / | / | / | / | i | i | TRPC4 spec 2=i;TRPC4 spec=-13%*;HEK293 MPD ctr 2-1=i;HEK293 MPD ctr-1=-142%*
CC(C)(C#CC(=O)O)OOC(c1ccccc1)(c1ccccc1)c1ccccc1 | i | i | i | i | -3 | i | / | / | / | / | / | /
N=C1c2ccccc2CN1c1ncccn1 | i | i | i | i | -5 | -7.3* | i | i | -11%* | i | i | i
CN1CCC(OC(=O)C2c3ccccc3Oc3ccccc32)CC1 | i | i | i | i | 10 | -6.8* | / | / | / | / | 67%* | / | TRPC4 spec 2=i;TRPC4 spec=4.7%*;HEK293 MPD ctr 2-1=i;HEK293 MPD ctr-1=8.4%*
O=[N+]([O-])c1ccc2nc(N3CCNCC3)ccc2c1 | i | i | i | i | / | -5* | -218%* | i | -38%* | 42%* | i | i
CN1CCC(N(C)c2nc(-c3ccccc3)nc3ccccc23)CC1 | i | i | i | 15* | 63* | -7.6* | -306%* | 88%* | -54%* | 66%* | 74%* | i
O=c1[nH]c(O)c(/C=C2\C=Nc3ccc(OCc4ccccc4)cc32)c(=O)[nH]1 | i | i | i | i | 4 | i | / | / | / | / | / | /
CCOP(=O)(Cc1cc(C#N)oc1C)OCC | i | i | i | i | 4 | i | / | / | / | / | / | /
Cc1ccc(-c2nc3ccccc3c(=O)n2-c2cccc(C)n2)cc1 | i | i | i | i | -1 | -6* | i | i | i | i | i | i
C[N+]1(C)[C@@H]2CC[C@H]1CC(OC(=O)C(c1ccccc1)c1ccccc1)C2 (stereo partly drawn) | i | i | i | i | 7 | -5.3* | i | 91%* | i | i | 96%* | i
Cc1cc(C)c2c(ccc3cccc[n+]32)c1 | i | i | i | i | / | -7.6* | -260%* | 96%* | -40%* | 60%* | 69%* | i
O=C1OC(c2ccc([N+](=O)[O-])cc2)=N/C1=C/N1CC2CC(C1)c1cccc(=O)n1C2 (stereo not drawn) | i | 37* | 96* | i | -2 | i | 272%* | 102%* | 57%* | 31%* | / | 124%*
O=C(COc1ccc(Cl)cc1)NCCc1cnc[nH]1 | i | i | i | i | -4 | i | / | / | / | / | / | /
COc1ccc(C(=O)C2CCCN(C3CSCCSC3)C2)cc1OC (stereo not drawn) | i | i | 167* | i | 3 | -7.7* | i | 83%* | 59%* | 36%* | 72%* | i
CN1CCN(Cc2ccc(N)cc2)CC1 | i | i | i | i | 13 | i | / | / | / | / | / | /
Cc1nccn1Cc1ccc(Cl)nc1 | i | i | i | i | -8 | i | / | / | / | / | / | /
CC(=O)O[C@H]1CC[C@@]2(C)[C@H](C1)C(=O)C[C@H]1[C@@H]3CC[C@@H]4[C@@H](CN5C[C@@H](C)CC[C@H]5[C@@]4(C)O)[C@@H]3C[C@@H]12 | i | i | i | i | -2 | i | / | / | / | / | / | /
Cc1cc(C)n(-c2ccc(NN=C(C#N)C#N)cc2)n1 | i | i | i | i | -8 | i | / | / | / | / | / | /
CCOc1cc2c(cc1OCC)-n1cccc1C(c1cc(C)c(OC)cc1C)NC2 (stereo not drawn) | i | i | i | i | 12 | i | / | / | / | / | / | /
